The record followed here is ChEMBL document CHEMBL1157730, “Diaryl piperidines as CB1 receptor antagonists” (Bioorg Med Chem Lett, 2010).

pKi: −log10 of the molar value. A value given as a limit tells only on which side of the number the result lay.

For one data set, the target named is Cannabinoid receptor 1 (Homo sapiens, UniProt P21554). The data set can be described thus: Binding affinity to human CB1 receptor.
In data set [1] the target is T1, Cannabinoid receptor 2 (Homo sapiens, UniProt P34972). In words: Binding affinity to human CB2 receptor.
T1 sequence (P34972 whole entry): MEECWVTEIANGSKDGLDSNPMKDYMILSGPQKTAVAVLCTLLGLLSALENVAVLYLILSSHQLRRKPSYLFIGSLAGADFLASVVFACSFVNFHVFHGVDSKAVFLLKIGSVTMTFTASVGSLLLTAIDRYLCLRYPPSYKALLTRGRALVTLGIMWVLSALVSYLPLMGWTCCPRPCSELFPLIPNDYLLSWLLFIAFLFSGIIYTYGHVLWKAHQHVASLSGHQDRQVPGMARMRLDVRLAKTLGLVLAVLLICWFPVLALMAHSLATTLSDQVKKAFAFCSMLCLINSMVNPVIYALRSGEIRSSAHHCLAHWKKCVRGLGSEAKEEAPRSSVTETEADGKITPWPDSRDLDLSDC
Data set [2] relates to Mus musculus. The data set can be described thus: Reduction of food intake in DIO mouse model at 3 mg/kg, po after 2 hrs relative to control. Format: functional. Also noted: scale not given: the % may be the effect or the level left. In a few lines: (§1)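 Fed diet-induced obese mice; oral dosing 1 h before dark onset; food intake measured at 2, 4, 6 and 24 h and expressed as percent reduction versus vehicle-treated mice; significance threshold p<0.05.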

Data set [3] deals with Mus musculus. The data set can be described thus: Reduction of food intake in DIO mouse model at 3 mg/kg, po after 4 hrs relative to control. On the set-up: scale not given: the % may be the effect or the level left. Format: functional. In a few lines:
as §1

In data set [4] the test system is Mus musculus. The data set can be described thus: Reduction of food intake in DIO mouse model at 3 mg/kg, po after 6 hrs relative to control. Also noted: scale not given: the % may be the effect or the level left. Format: functional. In a few lines:
as §1

In data set [5] the test system is Mus musculus. The data set can be described thus: Reduction of food intake in DIO mouse model at 3 mg/kg, po after 24 hrs relative to control. On the set-up: scale not given: the % may be the effect or the level left. Format: functional. In a few lines: as §1
A short description of data set [6]: Drug level in DIO mouse plasma at 3 mg/kg, po after 24 hrs. It counts as ADME, organism-based. On the set-up: dose 3 mg/kg, route oral. As to conditions: read-out: Drug uptake. An outline of the steps: (§2)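 Diet-induced obese mice dosed orally at 3 mg/kg, 1 h before dark onset; total drug concentrations in plasma (ng/mL) and brain (ng/g) measured at the 24-h time point.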

A short description of data set [7]: Drug level in DIO mouse brain at 3 mg/kg, po after 24 hrs. On the set-up: dose 3 mg/kg, route oral. As to conditions: read-out: Drug uptake. Format: ADME, organism-based. In a few lines:
as §2

For data set [8], the target named is T1, Cannabinoid receptor 2. The data set can be described thus: Binding affinity to human CB2 receptor at 1 uM.

Sequence of Cannabinoid receptor 1 (P21554 whole entry): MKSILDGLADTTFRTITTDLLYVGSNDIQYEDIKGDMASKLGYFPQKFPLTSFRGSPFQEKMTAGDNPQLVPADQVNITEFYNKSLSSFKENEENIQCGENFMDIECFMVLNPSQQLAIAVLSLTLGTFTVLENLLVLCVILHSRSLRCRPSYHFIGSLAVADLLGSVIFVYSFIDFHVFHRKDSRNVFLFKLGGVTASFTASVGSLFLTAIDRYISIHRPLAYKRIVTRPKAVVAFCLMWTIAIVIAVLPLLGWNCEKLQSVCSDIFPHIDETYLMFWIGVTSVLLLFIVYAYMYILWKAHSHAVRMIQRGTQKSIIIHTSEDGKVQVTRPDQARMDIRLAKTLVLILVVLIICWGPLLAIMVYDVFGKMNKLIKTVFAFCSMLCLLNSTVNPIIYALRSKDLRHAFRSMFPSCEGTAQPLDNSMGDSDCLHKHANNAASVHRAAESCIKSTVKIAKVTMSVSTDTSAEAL

For the compound `Fc1ccc(C[C@H]2CC[C@H](c3ccc(Cl)cc3)N(c3ccc(Cl)cc3)C2)cc1F` (relative stereo), the pKi at Cannabinoid receptor 1 is 7.14; at Cannabinoid receptor 2 [1], less than 5.75.

For the compound `O=S(=O)(NCCC1CCC(c2ccc(Cl)cc2Cl)N(c2ccc(Cl)cc2)C1)C1CC1` (stereo in doubt; 14f), the results for the pKi on Cannabinoid receptor 1 and on Cannabinoid receptor 2 [1] were 8.47 and less than 5.62, respectively. Further, the Activity with Mus musculus [2] came to 39%; in the data set with Mus musculus [3], 37%; with Mus musculus [4], 38%; in the data set with Mus musculus [5], 37%. Moreover, the concentration at 24 h in [6] amounted to 15 ng/mL; in data set [7], 66 ng/g.

On to `NCC[C@@H]1CC[C@@H](c2ccc(Cl)cc2Cl)N(c2ccc(Cl)cc2)C1`, for which the pKi at Cannabinoid receptor 1 is 7.21; at Cannabinoid receptor 2 [1], less than 5.65.

As for `NC[C@@H]1CC[C@@H](c2ccc(Cl)cc2Cl)N(c2ccc(Cl)cc2)C1`, the pKi is 6.88 on Cannabinoid receptor 1 and less than 5.73 at Cannabinoid receptor 2 [1].

`O=S(=O)(NC[C@@H]1CC[C@@H](c2ccc(Cl)cc2Cl)N(c2ccc(Cl)cc2)C1)c1cccnc1`: the pKi was 8.22 at Cannabinoid receptor 1 and less than 5.73 on Cannabinoid receptor 2 [1].

For `N#Cc1ccc(S(=O)(=O)NCC[C@@H]2CC[C@@H](c3ccc(Cl)cc3Cl)N(c3ccc(Cl)cc3)C2)cc1`, the pKi at Cannabinoid receptor 1 was 8.38; at Cannabinoid receptor 2 [1], less than 5.65.

Take `Fc1ccc(C[C@H]2CC[C@H](c3ccc(Cl)cc3Cl)N(c3ccc(Cl)cc3)C2)cc1F` (relative stereo): the figures for the pKi on Cannabinoid receptor 1 and at Cannabinoid receptor 2 [1] were 7.82 and less than 5.73, respectively.

In the case of `Fc1ccc(C[C@@H]2CC[C@H](c3ccc(Cl)cc3)N(c3ccc(Cl)cc3)C2)cc1F` (relative stereo), the pKi on Cannabinoid receptor 1 is less than 5.79; on Cannabinoid receptor 2 [1], less than 5.73.

For the compound `CC(=O)N1CCN(C[C@@H]2CC[C@@H](c3ccc(Cl)cc3Cl)N(c3ccc(Cl)cc3)C2)CC1`, the pKi at Cannabinoid receptor 1 was 6.35; at Cannabinoid receptor 2 [1] it was less than 5.73.

In the case of `O=S(=O)(NCCC1CCC(c2ccc(Cl)cc2Cl)N(c2ccc(Cl)cc2)C1)C1CC1` (single isomer, unassigned; enantiomer 2), the results for the pKi at Cannabinoid receptor 1 and on Cannabinoid receptor 2 [1] were 7.24 and less than 5.62, respectively.

As for `O=S(=O)(NCC[C@@H]1CC[C@@H](c2ccc(Cl)cc2Cl)N(c2ccc(Cl)cc2)C1)C1CC1`, the results for the pKi on Cannabinoid receptor 1 and at Cannabinoid receptor 2 [1] were 8.42 and less than 5.65, respectively.

Turning to `O=S(=O)(C1CC1)N1CCN(C[C@@H]2CC[C@@H](c3ccc(Cl)cc3Cl)N(c3ccc(Cl)cc3)C2)CC1`, the negative-log Ki (pKi) on Cannabinoid receptor 1 was 7.36; on Cannabinoid receptor 2 [1] it was less than 5.65.

For the compound `O=C1[C@H](Cc2ccc(F)c(F)c2)CC[C@H](c2ccc(Cl)cc2)N1c1ccc(Cl)cc1` (relative stereo), the pKi at Cannabinoid receptor 1 is 6.15; on Cannabinoid receptor 2 [1], less than 5.75.

With `Clc1ccc(N2C[C@H](CN3CCNCC3)CC[C@H]2c2ccc(Cl)cc2Cl)cc1`, the pKi on Cannabinoid receptor 1 was 6.26; on Cannabinoid receptor 2 [1], less than 5.70.

As to `Fc1ccc(C[C@H]2CC[C@H](c3ccc(Cl)cc3)N(c3ccc(Cl)cc3Cl)C2)cc1F` (relative stereo), the values for the pKi on Cannabinoid receptor 1 and at Cannabinoid receptor 2 [1] were 6.33 and less than 5.73, respectively.

As for `O=C(NCc1ccc(Cl)cc1)[C@@H]1CC[C@@H](c2ccc(Cl)cc2Cl)N(c2ccc(Cl)cc2)C1`, the pKi was 7.20 on Cannabinoid receptor 1 and less than 5.73 at Cannabinoid receptor 2 [1].

In the case of `CCCS(=O)(=O)NC[C@@H]1CC[C@@H](c2ccc(Cl)cc2Cl)N(c2ccc(Cl)cc2)C1`, on Cannabinoid receptor 1, the pKi is 7.32. At Cannabinoid receptor 2 [8], the inhibition amounted to 25%.

With `CC(=O)NCC[C@@H]1CC[C@@H](c2ccc(Cl)cc2Cl)N(c2ccc(Cl)cc2)C1`, the pKi was 7.38 at Cannabinoid receptor 1 and less than 5.62 on Cannabinoid receptor 2 [1].

On to `CC(C)CCNS(=O)(=O)[C@@H]1CC[C@@H](c2ccc(Cl)cc2Cl)N(c2ccc(Cl)cc2)C1`, for which the pKi at Cannabinoid receptor 1 is 8.04; on Cannabinoid receptor 2 [1], 5.86.

For `O=C1[C@@H](Cc2ccc(F)c(F)c2)CC[C@H](c2ccc(Cl)cc2Cl)N1c1ccc(Cl)cc1` (relative stereo), the pKi at Cannabinoid receptor 1 is 6.96; at Cannabinoid receptor 2 [1], less than 5.78.

As for `CC(C)(C)OC(=O)N1CCN(C[C@@H]2CC[C@@H](c3ccc(Cl)cc3Cl)N(c3ccc(Cl)cc3)C2)CC1`, the pKi on Cannabinoid receptor 1 is 8.10; at Cannabinoid receptor 2 [1], less than 5.73.

Consider `O=S(=O)(C[C@@H]1CC[C@@H](c2ccc(Cl)cc2Cl)N(c2ccc(Cl)cc2)C1)NC1CCCCC1`, for which the figures for the pKi at Cannabinoid receptor 1 and at Cannabinoid receptor 2 [1] were 7.46 and 5.90, respectively.

As to `O=S(=O)(NCC[C@@H]1CC[C@@H](c2ccc(Cl)cc2Cl)N(c2ccc(Cl)cc2)C1)c1cccnc1`, the figures for the pKi at Cannabinoid receptor 1 and on Cannabinoid receptor 2 [1] were 8.24 and less than 5.65, respectively.

Consider `O=S(=O)(NC[C@@H]1CC[C@@H](c2ccc(Cl)cc2Cl)N(c2ccc(Cl)cc2)C1)c1cccc2ccccc12`, for which, on Cannabinoid receptor 1, the negative logarithm of the Ki (pKi) was 8.64. In addition, the inhibition on Cannabinoid receptor 2 [8] was 5%.

In the case of `O=C(NC1CCCCC1)[C@@H]1CC[C@@H](c2ccc(Cl)cc2Cl)N(c2ccc(Cl)cc2)C1`, the pKi on Cannabinoid receptor 1 was 7.74; at Cannabinoid receptor 2 [1], 6.43.

With `CC(C)(C)CC(=O)N1CCN(C[C@@H]2CC[C@@H](c3ccc(Cl)cc3Cl)N(c3ccc(Cl)cc3)C2)CC1`, the pKi was 7.89 at Cannabinoid receptor 1 and less than 5.62 on Cannabinoid receptor 2 [1]. In addition, the Activity in the data set on Mus musculus [2] is 0%; with Mus musculus [3], 0%; in the data set on Mus musculus [4] it was 3%; with Mus musculus [5], 9%. For the same compound, the concentration at 24 h in data set [6] turned out to be 1 ng/mL.

As to `O=C1[C@@H](Cc2ccc(F)c(F)c2)CC[C@H](c2ccc(Cl)cc2)N1c1ccc(Cl)cc1` (relative stereo), the pKi at Cannabinoid receptor 1 is 6.35; on Cannabinoid receptor 2 [1] it was 6.24.

`CS(=O)(=O)N1CCN(C[C@@H]2CC[C@@H](c3ccc(Cl)cc3Cl)N(c3ccc(Cl)cc3)C2)CC1`: the negative logarithm of the Ki (pKi) was 6.16 on Cannabinoid receptor 1 and less than 5.73 on Cannabinoid receptor 2 [1].

With `O=C(NC[C@@H]1CC[C@@H](c2ccc(Cl)cc2Cl)N(c2ccc(Cl)cc2)C1)C1CC1`, on Cannabinoid receptor 1, the negative-log Ki (pKi) was 6.95. This compound gave an inhibition on Cannabinoid receptor 2 [8] of 25%.

For `CC(C)(C)CCN1CCN(C[C@@H]2CC[C@@H](c3ccc(Cl)cc3Cl)N(c3ccc(Cl)cc3)C2)CC1`, the pKi at Cannabinoid receptor 1 was 7.24; on Cannabinoid receptor 2 [1], less than 5.82.

In the case of `N#Cc1ccc(C(=O)NCC[C@@H]2CC[C@@H](c3ccc(Cl)cc3Cl)N(c3ccc(Cl)cc3)C2)cc1`, the pKi at Cannabinoid receptor 1 is 8.29; on Cannabinoid receptor 2 [1] it was less than 5.61.

Take `O=C(NC1CCC1)[C@@H]1CC[C@@H](c2ccc(Cl)cc2Cl)N(c2ccc(Cl)cc2)C1`: the pKi at Cannabinoid receptor 1 is 7.48; at Cannabinoid receptor 2 [1] it was 5.86.

As to `CC(C)CNC(=O)[C@@H]1CC[C@@H](c2ccc(Cl)cc2Cl)N(c2ccc(Cl)cc2)C1`, the pKi on Cannabinoid receptor 1 was 7.48; at Cannabinoid receptor 2 [1] it was 5.80.

On to `N#Cc1ccc(C(=O)NC[C@@H]2CC[C@@H](c3ccc(Cl)cc3Cl)N(c3ccc(Cl)cc3)C2)cc1`, for which the pKi at Cannabinoid receptor 1 is 8.30; on Cannabinoid receptor 2 [1], 5.85. Besides, the Activity amounted to 22% with Mus musculus [2], 22% in the data set on Mus musculus [3], 24% in the data set with Mus musculus [4] and 10% in the data set on Mus musculus [5]. The values for the concentration at 24 h in data set [6] and in data set [7] were 28 ng/mL and 12 ng/g, respectively.

As for `O=S(=O)(NC[C@@H]1CC[C@@H](c2ccc(Cl)cc2Cl)N(c2ccc(Cl)cc2)C1)C1CC1`, the pKi at Cannabinoid receptor 1 is 6.80; at Cannabinoid receptor 2 [1] it was less than 5.73.
